Assay results: ChEMBL document CHEMBL5674869, “The Histone Methyltransferase Inhibitor A-366 Uncovers a Role for G9a/GLP in the Epigenetics of Leukemia” (PLoS One, 2015)
Active and inactive are the calls of the source. The calls are words filed in the database; no cut-off is given here.

What was measured:
MV4-11 [1] = assay: Antiproliferative activity against human MV4-11 cells after 14 days by Cell-titer Glo assay; format: functional, cell-based; conditions: time 14.0 day
Procedure, shortened: (§1)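 Leukemia cells (MV4;11 or HL-60) in medium with 10% FBS were treated with a dose range of compound for 14 days. Proliferation was read by CellTiter-Glo endpoint, with inhibition set against untreated controls and cell-free wells as 100% inhibition. Viability was also measured in parallel by trypan blue exclusion.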

[2] = biological target: T1, Histone-lysine N-methyltransferase EHMT2 (Homo sapiens) (UniProt Q96KQ7); assay: Inhibition of G9a in human PC-3 cells assessed as effect on H3k36me2 levels at 0.3 to 3 uM after 72 hrs by Western blot analysis; format: cell-based; conditions: dose 0.3-3 µM
T1 sequence (whole entry): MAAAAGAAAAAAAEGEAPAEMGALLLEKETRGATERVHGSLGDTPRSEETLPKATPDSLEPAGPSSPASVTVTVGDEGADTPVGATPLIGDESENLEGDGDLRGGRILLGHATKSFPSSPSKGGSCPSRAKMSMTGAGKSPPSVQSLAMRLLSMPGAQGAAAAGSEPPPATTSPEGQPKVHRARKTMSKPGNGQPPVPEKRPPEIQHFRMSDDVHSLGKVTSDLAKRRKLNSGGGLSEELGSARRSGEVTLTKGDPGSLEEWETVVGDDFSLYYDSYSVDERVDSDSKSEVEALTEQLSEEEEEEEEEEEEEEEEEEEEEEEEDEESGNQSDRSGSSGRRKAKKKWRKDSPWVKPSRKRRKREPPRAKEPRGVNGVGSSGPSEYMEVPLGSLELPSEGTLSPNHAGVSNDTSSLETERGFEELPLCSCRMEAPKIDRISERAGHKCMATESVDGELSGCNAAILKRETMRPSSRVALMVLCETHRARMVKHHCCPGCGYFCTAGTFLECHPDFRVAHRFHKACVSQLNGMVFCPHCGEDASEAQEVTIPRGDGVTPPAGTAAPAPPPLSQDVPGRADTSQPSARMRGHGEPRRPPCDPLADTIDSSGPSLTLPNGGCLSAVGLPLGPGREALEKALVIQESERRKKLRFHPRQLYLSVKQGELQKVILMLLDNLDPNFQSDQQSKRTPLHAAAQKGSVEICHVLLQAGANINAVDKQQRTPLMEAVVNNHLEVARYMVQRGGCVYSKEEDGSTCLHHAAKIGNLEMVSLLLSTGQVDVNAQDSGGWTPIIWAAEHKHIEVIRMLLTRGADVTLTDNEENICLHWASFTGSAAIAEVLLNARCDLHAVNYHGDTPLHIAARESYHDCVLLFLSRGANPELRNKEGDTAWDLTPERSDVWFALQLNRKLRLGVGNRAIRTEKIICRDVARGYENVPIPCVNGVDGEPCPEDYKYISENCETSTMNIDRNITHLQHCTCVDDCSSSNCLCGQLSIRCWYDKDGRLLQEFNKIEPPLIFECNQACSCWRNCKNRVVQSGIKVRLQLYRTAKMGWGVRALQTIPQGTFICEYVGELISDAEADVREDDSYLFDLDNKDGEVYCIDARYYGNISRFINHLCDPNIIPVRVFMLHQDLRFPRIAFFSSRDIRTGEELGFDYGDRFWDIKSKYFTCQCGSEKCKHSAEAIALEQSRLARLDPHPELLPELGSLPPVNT
Procedure, shortened: (§2)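 PC-3 prostate cells incubated with DMSO, 0.3 or 3 μM compound for 72 h. Lysates probed by western blot with antibodies to H3K9me2, H3K4me2, H3K4me3, H3K9me3, H4K20me1, H4K20me3, H3K36me2 and H3K27me3.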

HL-60 = assay: Antiproliferative activity against human HL-60 cells after 14 days by Cell-titer Glo assay; format: functional, cell-based; conditions: time 14.0 day; procedure, shortened: as §1
[3] = Drug level in SCID/beige mouse muscle xenografted with human MV4-11 cells at 30 mg/kg/day via osmotic-mini pump; format: ADME, organism-based, Muscle tissue; conditions: in vivo
Procedure, shortened: (§3)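 Tumor-bearing SCID-beige female mice (6–8 wk) with subcutaneous flank MV4;11 xenografts (5 x 10^6 cells in 50% Matrigel, grown to ~200 mm3). Compound given by osmotic mini-pump at 30 mg/kg/day in 98% PEG-400/2% Tween-80. Separate PK/PD arm sacrificed after 2, 7 and 14 days of treatment; plasma and tissues collected and analyzed for drug levels.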

HL-60 (human) = assay: Induction of cell cycle arrest in human HL-60 cells assessed as increase in G1 phase cells after 4 days by propidium iodide staining based flow cytometry; conditions: time 4.0 day
[4] = Drug level in SCID/beige mouse tumor xenografted with human MV4-11 cells at 30 mg/kg/day via osmotic-mini pump; format: ADME, organism-based, Neoplasm; conditions: in vivo; procedure, shortened: as §3
[5] = Drug level in SCID/beige mouse brain xenografted with human MV4-11 cells at 30 mg/kg/day via osmotic-mini pump; format: ADME, organism-based; conditions: in vivo; procedure, shortened: as §3
[6] = Drug level in SCID/beige mouse plasma xenografted with human MV4-11 cells at 30 mg/kg/day via osmotic-mini pump; format: ADME, organism-based; conditions: in vivo; procedure, shortened: as §3
[7] = biological target: T1, Histone-lysine N-methyltransferase EHMT2 (Homo sapiens); assay: Inhibition of G9a in human PC-3 cells assessed as effect on H3k4me3 levels at 0.3 to 3 uM after 72 hrs by Western blot analysis; format: cell-based; conditions: dose 0.3-3 µM; procedure, shortened: as §2
[8] = Drug level in SCID/beige mouse liver xenografted with human MV4-11 cells at 30 mg/kg/day via osmotic-mini pump; format: ADME, organism-based; conditions: in vivo; procedure, shortened: as §3
MV4-11 [9] = assay: Inhibition of cell viability in human MV4-11 cells after 14 days by trypan blue exclusion assay; format: functional, cell-based; conditions: time 14.0 day
Procedure, shortened: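 MV4;11 cells treated 14 days with compound over a concentration range. Viability scored by trypan blue exclusion; parallel proliferation read by CellTiter-Glo.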

[10] = biological target: T1, Histone-lysine N-methyltransferase EHMT2 (Homo sapiens); assay: Inhibition of G9a in human PC-3 cells assessed as effect on H4k20me3 levels at 0.3 to 3 uM after 72 hrs by Western blot analysis; format: cell-based; conditions: dose 0.3-3 µM; procedure, shortened: as §2
[11] = Cytotoxicity against human PBMC cells assessed as effect on cell viability after 48 hrs by Cell-titerGlo assay; format: toxicity, cell-based
Procedure, shortened: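 PBMCs from two human donors were pooled and grown in AIM-V medium. Cells were treated with compound for 48 h. Viability was read by CellTiter-Glo endpoint.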

[12] = biological target: T1, Histone-lysine N-methyltransferase EHMT2 (Homo sapiens); assay: Inhibition of G9a in human PC-3 cells assessed as effect on H3k4me2 levels at 0.3 to 3 uM after 72 hrs by Western blot analysis; format: cell-based; conditions: dose 0.3-3 µM; procedure, shortened: as §2
MCF7 = assay: Antiproliferative activity against human MCF7 cells assessed as effect on colony formation at 0.1 to 10 uM after 14 days by crystal violet staining based clonogenic assay; format: functional, cell-based; conditions: dose 0.1-10 µM, time 14.0 day
Procedure, shortened: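 Clonogenic assay: 500 live cells per well were seeded into six-well plates in drug-free medium. Compound diluted in culture medium was added 24 h later. Cells were cultured at 37°C, then fixed and stained with 0.2% crystal violet. Colonies were counted on an automated colony counter.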

HT-1080 = assay: Antiproliferative activity against human HT-1080 cells after 2 days by Cell-Titer-Glo assay; format: functional, cell-based; conditions: HT-1080, 48 h
Procedure, shortened: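 ATCC tumor lines were grown in their recommended media with 10% FBS and STR-authenticated. Cells were exposed to compound for the stated number of days. Viable cells were read by CellTiter-Glo endpoint. Inhibition was the ratio of treated to untreated wells, with cell-free wells set as 100% inhibition. The EC50 was taken from the dose response.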

Structure (SMILES) | Activity (MV4-11 [1]) | inhibition [2] | Activity (HL-60) | Drug uptake [3] | Activity (HL-60 (human)) | Drug uptake [4] | Drug uptake [5] | Drug uptake [6] | inhibition [7] | Drug uptake [8] | inhibition (MV4-11 [9]) | inhibition [10] | Activity [11] | inhibition [12] | Activity (MCF7) | EC50 (HT-1080) [nM]
COc1cc2c(cc1OCCCN1CCCC1)N=C(N)C21CCC1 | Active | inactive | Active | Active | Active | Active | Active | Active | inactive | Active | Active | inactive | Non-Toxic | inactive | inactive | 
COc1cc2c(NC3CCN(C(C)C)CC3)nc(C3CCCCC3)nc2cc1OCCCN1CCCC1 |  |  |  |  |  |  |  |  |  |  |  |  |  |  |  | 1400
